In publication PMC3946992 (Journal of molecular biology, 2013) one finds Kd data, which are given here for four compounds.

SMILES strings stand for the structures. Positions count from the first letter of the chain named.

Holding throughout (assay): isothermal titration calorimetry
Holding throughout (format): binding
On the technique in general: In ITC the heat of successive injections is recorded.

Assay [1] has as its target T1, p48 (Homo sapiens, UniProt P49642, K318A).
T1 sequence (P49642 1-420 K318A): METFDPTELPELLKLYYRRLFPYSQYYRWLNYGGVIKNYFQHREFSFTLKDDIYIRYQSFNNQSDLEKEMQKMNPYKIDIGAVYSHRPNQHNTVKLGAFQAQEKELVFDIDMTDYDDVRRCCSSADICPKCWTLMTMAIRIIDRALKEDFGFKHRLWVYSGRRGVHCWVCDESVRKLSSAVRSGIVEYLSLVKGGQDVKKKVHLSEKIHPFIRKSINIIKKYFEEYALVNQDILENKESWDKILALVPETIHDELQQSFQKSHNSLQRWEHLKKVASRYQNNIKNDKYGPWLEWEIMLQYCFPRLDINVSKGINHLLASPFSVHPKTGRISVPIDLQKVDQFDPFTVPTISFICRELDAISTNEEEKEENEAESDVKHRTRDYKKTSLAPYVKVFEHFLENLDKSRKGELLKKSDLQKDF
In short, it runs like this:
(§1)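 Recombinant human p48 (full length, site-directed point mutants, or residues 1–408 lacking 360–379) is His-tagged in E. coli BL21(DE3), tag-cleaved with H3C protease, then purified by nickel, heparin and S200 chromatography. Protein at 20–30 μM is put in 20 mM HEPES pH 7.2, 100 mM NaCl with 3-fold molar excess MnCl2 and titrated with 400 μM UTP (1 initial plus 28 injections). Kd comes from a single-site nonlinear least-squares fit, ± standard deviation.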

Assay [2] deals with T2, p48 (Homo sapiens, UniProt P49642).
T2 sequence (P49642 1-420): T1 sequence (P49642 1-420 K318A) with A318K
In short, it runs like this:
as §1

The target in assay [3] is T3, p48 (Homo sapiens, UniProt P49642, D111N).
T3 sequence (P49642 1-420 D111N): T1 sequence (P49642 1-420 K318A) with D111N, A318K
In short, it runs like this: as §1

Another assay deals with T4, p48/p58 (Homo sapiens, UniProt P49642).
T4 sequence (P49642 1-420): T1 sequence (P49642 1-420 K318A) with A318K
T4 sequence (P49643 1-509 partner): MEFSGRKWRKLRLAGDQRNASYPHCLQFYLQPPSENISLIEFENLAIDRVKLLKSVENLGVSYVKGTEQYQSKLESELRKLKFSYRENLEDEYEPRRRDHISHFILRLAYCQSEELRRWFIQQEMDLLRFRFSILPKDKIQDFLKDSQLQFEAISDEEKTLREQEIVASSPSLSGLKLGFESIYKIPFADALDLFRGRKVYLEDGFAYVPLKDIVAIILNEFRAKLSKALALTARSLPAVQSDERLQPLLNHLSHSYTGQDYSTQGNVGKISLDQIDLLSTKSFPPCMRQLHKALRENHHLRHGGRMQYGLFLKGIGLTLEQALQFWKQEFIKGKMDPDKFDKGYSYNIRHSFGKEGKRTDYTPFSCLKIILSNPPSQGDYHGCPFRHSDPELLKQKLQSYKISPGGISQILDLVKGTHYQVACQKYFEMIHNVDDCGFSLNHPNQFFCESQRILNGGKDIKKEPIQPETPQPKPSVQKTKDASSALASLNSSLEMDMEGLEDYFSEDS
In short, it runs like this:
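Recombinant human p48/p58 primase heterodimer is exchanged into 20 mM HEPES pH 7.2, 100 mM NaCl. Protein at 20–30 μM, pre-mixed with 3-fold molar excess MnCl2, is titrated by ITC with 400 μM nucleotide (UTP) in an initial injection plus 28 further injections. Kd comes from fitting a single-site binding model by nonlinear least squares, ± standard deviation.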

Assay [4] concerns the target T5, p48 (Homo sapiens, UniProt P49642, H315A).
T5 sequence (P49642 1-420 H315A): T1 sequence (P49642 1-420 K318A) with H315A, A318K
In short, it runs like this:
as §1

The target of the next assay is T6, p48ΔL (Homo sapiens, UniProt P49642, DEL360-379).
T6 sequence (P49642 with tags, fused parts or gaps DEL360-379): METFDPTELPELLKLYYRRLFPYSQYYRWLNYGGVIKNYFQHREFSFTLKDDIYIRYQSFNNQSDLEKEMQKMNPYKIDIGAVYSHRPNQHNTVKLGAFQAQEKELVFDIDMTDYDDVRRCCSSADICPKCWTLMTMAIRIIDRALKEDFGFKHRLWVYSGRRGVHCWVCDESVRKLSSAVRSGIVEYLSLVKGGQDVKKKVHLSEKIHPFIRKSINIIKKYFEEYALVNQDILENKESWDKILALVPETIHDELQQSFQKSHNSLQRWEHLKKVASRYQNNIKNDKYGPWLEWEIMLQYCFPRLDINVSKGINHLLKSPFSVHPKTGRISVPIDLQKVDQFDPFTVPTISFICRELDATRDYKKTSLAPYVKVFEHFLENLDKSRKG
In short, it runs like this:
as §1

Assay [5] concerns the target T7, p48 (Homo sapiens, UniProt P49642, D109N).
T7 sequence (P49642 1-420 D109N): T1 sequence (P49642 1-420 K318A) with D109N, A318K
In short, it runs like this:
as §1

Assay [6] has as its target T8, p48 (Homo sapiens, UniProt P49642, D306N).
T8 sequence (P49642 1-420 D306N): T1 sequence (P49642 1-420 K318A) with D306N, A318K
In short, it runs like this:
as §1

Broadly, the Kd is the concentration at which binding is half-saturated. The low end stands for tighter binding, the high end for weaker binding. Regarding `O=c1ccn([C@@H]2O[C@H](COP(=O)(O)OP(=O)(O)OP(=O)(O)O)[C@@H](O)[C@H]2O)c(=O)[nH]1` [UTP], the Kd at p48 [1] is 49 µM; on p48 [2] it was 11 µM; at p48 [3] it was 54 µM; at p48/p58 it was 20 µM; on p48 [4] it was 22 µM; on p48ΔL, 12.5 ± 0.72 µM. Moreover, the results for the equilibrium dissociation constant (Kd) on p48 [5] and at p48 [6] were 74 µM and 48 µM, respectively.
`Nc1ccn([C@@H]2O[C@H](COP(=O)(O)OP(=O)(O)OP(=O)(O)O)[C@@H](O)[C@H]2O)c(=O)n1` [CTP] showed a Kd at p48 [2] of 15 µM.
Regarding `Nc1ncnc2c1ncn2[C@@H]1O[C@H](COP(=O)(O)OP(=O)(O)OP(=O)(O)O)[C@@H](O)[C@H]1O` [ATP], at p48 [2], the dissociation constant Kd was 13 µM.
Still for that read-out and setting: the same measure for `Nc1nc2c(ncn2[C@@H]2O[C@H](COP(=O)(O)OP(=O)(O)OP(=O)(O)O)[C@@H](O)[C@H]2O)c(=O)[nH]1` [GTP]: 13 µM.
